Each block holds one molecule with its values, some of them ahead of it.
Legend:
Eimeria acervulina = experiment: Anticoccidial activity (percent reduction in oocyst production) against Eimeria acervulina in white leghorn chickens at 100 ppm; format: functional; set-up: scale not given: the % may be the effect or the level left
Outline: (§1)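 White Leghorn chicks were acclimated, then at 3 days old sorted by weight and randomized to medicated or control diets. There were one or two replicates of two birds per treatment. After 24 h of premedication, one bird per replicate got E. acervulina and the other E. tenella, both drug-sensitive laboratory strains. Inocula were sporulated oocysts in tap water, 0.25 mL per bird, giving low-to-moderate infection.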

[1] = target: cGMP-dependent protein kinase (Eimeria tenella, UniProt Q8MMZ8); experiment: In vitro inhibition of Eimeria tenella cGMP-dependent protein kinase
Eimeria tenella = experiment: Anticoccidial activity (percent reduction in oocyst production) against Eimeria tenella in white leghorn chickens at 100 ppm; format: functional; set-up: scale not given: the % may be the effect or the level left; outline: as §1
Gallus gallus [2] = species: Gallus gallus; experiment: Anticoccidial activity (percent reduction in oocyst production) against Eimeria acervulina in chickens at 25 ppm; Range = 50-79 %; format: functional; set-up: scale not given: the % may be the effect or the level left; outline: as §1
Gallus gallus [3] = species: Gallus gallus; experiment: Anticoccidial activity (percent reduction in oocyst production) against Eimeria brunetti in chickens at 50 ppm; format: functional; set-up: scale not given: the % may be the effect or the level left
Gallus gallus [4] = species: Gallus gallus; experiment: Anticoccidial activity (percent reduction in oocyst production) against Eimeria mitis in chickens at 25 ppm; Range = 50-79 %; format: functional; set-up: scale not given: the % may be the effect or the level left
Gallus gallus [5] = species: Gallus gallus; experiment: Anticoccidial activity (percent reduction in oocyst production) against Eimeria tenella in chickens at 50 ppm; format: functional; set-up: scale not given: the % may be the effect or the level left; outline: as §1
Gallus gallus [6] = species: Gallus gallus; experiment: Anticoccidial activity (percent reduction in oocyst production) against Eimeria necatrix in chickens at 50 ppm; format: functional; set-up: scale not given: the % may be the effect or the level left
Gallus gallus [7] = species: Gallus gallus; experiment: Anticoccidial activity (percent reduction in oocyst production) against Eimeria tenella in chickens at 75 ppm; format: functional; set-up: scale not given: the % may be the effect or the level left; outline: as §1
Gallus gallus [8] = species: Gallus gallus; experiment: Anticoccidial activity (percent reduction in oocyst production) against Eimeria maxima in chickens at 50 ppm; format: functional; set-up: scale not given: the % may be the effect or the level left
Gallus gallus [9] = experiment: Oral bioavailability in the chicken; format: functional, organism-based
Gallus gallus [10] = species: Gallus gallus; experiment: Anticoccidial activity (percent reduction in oocyst production) against Eimeria maxima in chickens at 25 ppm; Range = 50-79 %; format: functional; set-up: scale not given: the % may be the effect or the level left
Gallus gallus [11] = species: Gallus gallus; experiment: Anticoccidial activity (percent reduction in oocyst production) against Eimeria praecox in chickens at 125 ppm; format: functional; set-up: scale not given: the % may be the effect or the level left
Gallus gallus [12] = species: Gallus gallus; experiment: Anticoccidial activity (percent reduction in oocyst production) against Eimeria brunetti in chickens at 125 ppm; format: functional; set-up: scale not given: the % may be the effect or the level left
Gallus gallus [13] = species: Gallus gallus; experiment: Anticoccidial activity (percent reduction in oocyst production) against Eimeria acervulina in chickens at 50 ppm; format: functional; set-up: scale not given: the % may be the effect or the level left; outline: as §1
Gallus gallus [14] = species: Gallus gallus; experiment: Anticoccidial activity (percent reduction in oocyst production) against Eimeria mivati in chickens at 50 ppm; format: functional; set-up: scale not given: the % may be the effect or the level left
Gallus gallus [15] = species: Gallus gallus; experiment: Half-life in the chicken; format: functional, organism-based
Gallus gallus [16] = species: Gallus gallus; experiment: Anticoccidial activity (percent reduction in oocyst production) against Eimeria mivati in chickens at 125 ppm; format: functional; set-up: scale not given: the % may be the effect or the level left
Gallus gallus [17] = species: Gallus gallus; experiment: Anticoccidial activity (percent reduction in oocyst production) against Eimeria brunetti in chickens at 25 ppm; Range = 50-79 %; format: functional; set-up: scale not given: the % may be the effect or the level left
Gallus gallus [18] = species: Gallus gallus; experiment: Anticoccidial activity (percent reduction in oocyst production) against Eimeria mitis in chickens at 75 ppm; format: functional; set-up: scale not given: the % may be the effect or the level left
Gallus gallus [19] = species: Gallus gallus; experiment: Anticoccidial activity (percent reduction in oocyst production) against Eimeria mivati in chickens at 25 ppm; Range = 50-79 %; format: functional; set-up: scale not given: the % may be the effect or the level left
Gallus gallus [20] = species: Gallus gallus; experiment: Anticoccidial activity (percent reduction in oocyst production) against Eimeria mitis in chickens at 50 ppm; format: functional; set-up: scale not given: the % may be the effect or the level left
Gallus gallus [21] = species: Gallus gallus; experiment: Anticoccidial activity (percent reduction in oocyst production) against Eimeria tenella in chickens at 25 ppm; Range = 50-79 %; format: functional; set-up: scale not given: the % may be the effect or the level left; outline: as §1
Gallus gallus [22] = species: Gallus gallus; experiment: Anticoccidial activity (percent reduction in oocyst production) against Eimeria maxima in chickens at 125 ppm; format: functional; set-up: scale not given: the % may be the effect or the level left
Gallus gallus [23] = species: Gallus gallus; experiment: Anticoccidial activity (percent reduction in oocyst production) against Eimeria praecox in chickens at 25 ppm; Range = 50-79 %; format: functional; set-up: scale not given: the % may be the effect or the level left
Gallus gallus [24] = species: Gallus gallus; experiment: Anticoccidial activity (percent reduction in oocyst production) against Eimeria necatrix in chickens at 125 ppm; format: functional; set-up: scale not given: the % may be the effect or the level left
Gallus gallus [25] = species: Gallus gallus; experiment: Anticoccidial activity (percent reduction in oocyst production) against Eimeria praecox in chickens at 75 ppm; format: functional; set-up: scale not given: the % may be the effect or the level left
Gallus gallus [26] = species: Gallus gallus; experiment: Anticoccidial activity (percent reduction in oocyst production) against Eimeria maxima in chickens at 75 ppm; format: functional; set-up: scale not given: the % may be the effect or the level left
Gallus gallus [27] = species: Gallus gallus; experiment: Anticoccidial activity (percent reduction in oocyst production) against Eimeria mivati in chickens at 75 ppm; format: functional; set-up: scale not given: the % may be the effect or the level left
Gallus gallus [28] = species: Gallus gallus; experiment: Anticoccidial activity (percent reduction in oocyst production) against Eimeria praecox in chickens at 50 ppm; format: functional; set-up: scale not given: the % may be the effect or the level left
Gallus gallus [29] = species: Gallus gallus; experiment: Anticoccidial activity (percent reduction in oocyst production) against Eimeria acervulina in chickens at 75 ppm; format: functional; set-up: scale not given: the % may be the effect or the level left; outline: as §1
Gallus gallus [30] = species: Gallus gallus; experiment: Anticoccidial activity (percent reduction in oocyst production) against Eimeria necatrix in chickens at 75 ppm; format: functional; set-up: scale not given: the % may be the effect or the level left
Gallus gallus [31] = species: Gallus gallus; experiment: Anticoccidial activity (percent reduction in oocyst production) against Eimeria acervulina in chickens at 125 ppm; format: functional; set-up: scale not given: the % may be the effect or the level left; outline: as §1
Gallus gallus [32] = species: Gallus gallus; experiment: Anticoccidial activity (percent reduction in oocyst production) against Eimeria brunetti in chickens at 75 ppm; format: functional; set-up: scale not given: the % may be the effect or the level left
Gallus gallus [33] = species: Gallus gallus; experiment: Anticoccidial activity (percent reduction in oocyst production) against Eimeria necatrix in chickens at 25 ppm; Range = 50-79 %; format: functional; set-up: scale not given: the % may be the effect or the level left
Gallus gallus [34] = species: Gallus gallus; experiment: Anticoccidial activity (percent reduction in oocyst production) against Eimeria tenella in chickens at 125 ppm; format: functional; set-up: scale not given: the % may be the effect or the level left; outline: as §1
Gallus gallus [35] = species: Gallus gallus; experiment: Anticoccidial activity (percent reduction in oocyst production) against Eimeria mitis in chickens at 125 ppm; format: functional; set-up: scale not given: the % may be the effect or the level left

Sequence of cGMP-dependent protein kinase (Q8MMZ8 whole entry): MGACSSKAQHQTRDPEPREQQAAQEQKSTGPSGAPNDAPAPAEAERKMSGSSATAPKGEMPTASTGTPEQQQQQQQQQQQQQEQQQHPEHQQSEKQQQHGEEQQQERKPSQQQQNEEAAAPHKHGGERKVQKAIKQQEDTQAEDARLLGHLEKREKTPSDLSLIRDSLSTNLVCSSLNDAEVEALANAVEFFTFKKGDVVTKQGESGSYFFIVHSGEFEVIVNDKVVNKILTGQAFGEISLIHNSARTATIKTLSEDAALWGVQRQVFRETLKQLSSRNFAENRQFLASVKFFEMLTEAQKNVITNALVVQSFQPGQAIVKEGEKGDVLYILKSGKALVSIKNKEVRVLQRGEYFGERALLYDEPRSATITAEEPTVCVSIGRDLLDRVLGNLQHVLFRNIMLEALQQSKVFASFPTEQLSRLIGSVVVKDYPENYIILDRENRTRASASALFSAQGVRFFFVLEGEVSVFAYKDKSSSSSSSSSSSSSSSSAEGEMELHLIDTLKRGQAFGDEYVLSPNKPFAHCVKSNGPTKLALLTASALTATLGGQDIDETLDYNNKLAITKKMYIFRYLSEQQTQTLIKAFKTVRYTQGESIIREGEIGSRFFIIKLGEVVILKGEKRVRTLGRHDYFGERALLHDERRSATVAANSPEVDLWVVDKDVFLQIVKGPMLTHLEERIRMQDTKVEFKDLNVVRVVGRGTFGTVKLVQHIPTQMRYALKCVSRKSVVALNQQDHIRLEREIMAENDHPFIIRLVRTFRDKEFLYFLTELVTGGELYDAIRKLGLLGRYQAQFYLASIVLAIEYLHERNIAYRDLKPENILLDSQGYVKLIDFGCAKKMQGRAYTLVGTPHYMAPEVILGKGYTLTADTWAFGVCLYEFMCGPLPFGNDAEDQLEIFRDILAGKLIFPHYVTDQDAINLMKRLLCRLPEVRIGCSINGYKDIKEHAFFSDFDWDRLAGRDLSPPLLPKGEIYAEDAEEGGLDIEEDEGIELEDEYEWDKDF

Structure (SMILES): Cc1cc(-c2cc(C3CCN(C)CC3)[nH]c2-c2ccc(F)cc2)on1
Activity (Eimeria acervulina): <50%
IC50 [1]: > 1000 nM
Activity (Eimeria tenella): <50%

Structure (SMILES): CN1CCC(c2cc(-c3ccncc3)c(-c3cccc(F)c3)[nH]2)CC1
Activity (Eimeria acervulina): <50%
IC50 [1]: 7.4 nM
Activity (Eimeria tenella): <50%

Structure (SMILES): Cc1cc(-c2cc(C3CCN(C)CC3)[nH]c2-c2ccc(F)cc2)ccn1
Activity (Eimeria acervulina): <50%
IC50 [1]: 2.8 nM
Activity (Eimeria tenella): <50%

Structure (SMILES): CN1CCC(c2cc(-c3ccncc3)c(-c3ccc(F)c(F)c3)[nH]2)CC1
Activity (Eimeria acervulina): <50%
IC50 [1]: 2 nM
Activity (Eimeria tenella): >=80%

Structure (SMILES): CN1CCC(c2cc(-c3ccncc3)c(-c3ccsc3)[nH]2)CC1
Activity (Eimeria acervulina): <50%
IC50 [1]: 11.9 nM
Activity (Eimeria tenella): <50%

Structure (SMILES): CN1CCC(c2cc(-c3ccncc3)c(-c3ccc(O)cc3)[nH]2)CC1
Activity (Eimeria acervulina): <50%
IC50 [1]: 50 nM
Activity (Eimeria tenella): <50%

Structure (SMILES): CN1CCC(c2cc(-c3ccncc3)c(-c3ccc(S(C)(=O)=O)cc3)[nH]2)CC1
Activity (Eimeria acervulina): <50%
IC50 [1]: 42 nM
Activity (Eimeria tenella): >=80%

Structure (SMILES): CN1CCC(c2cc(-c3ccncc3)c(-c3ccccc3)[nH]2)CC1
IC50 [1]: 3.1 nM

Structure (SMILES): CN1CCC(c2cc(-c3ccncc3)c(-c3ccc(OC(F)(F)F)cc3)[nH]2)CC1
Activity (Eimeria acervulina): <50%
IC50 [1]: 46 nM
Activity (Eimeria tenella): >=80%

Structure (SMILES): CN1CCC(c2cc(-c3ccncc3)c(-c3ccoc3)[nH]2)CC1
Activity (Eimeria acervulina): <50%
IC50 [1]: 26.3 nM
Activity (Eimeria tenella): <50%

The next molecules have a lower IC50 [1] than those just listed; values first:

IC50 [1]: 0.32 nM
Structure (SMILES): CC(=O)CN1CCC(c2cc(-c3ccncc3)c(-c3ccc(F)cc3)[nH]2)CC1
Activity (Eimeria acervulina): <50%
Activity (Eimeria tenella): <50%

IC50 [1]: 0.28 nM
Structure (SMILES): CN1CCC1CN1CCC(c2cc(-c3ccncc3)c(-c3ccc(F)cc3)[nH]2)CC1 (configuration not stated)
Activity (Eimeria acervulina): >=80%
Activity (Eimeria tenella): >=80%

IC50 [1]: 0.28 nM
Structure (SMILES): CCN1CCC(c2cc(-c3ccncc3)c(-c3ccc(F)cc3)[nH]2)CC1
Activity (Gallus gallus [2]): <79%
Activity (Gallus gallus [3]): >=80%
Activity (Gallus gallus [4]): <79%
Activity (Gallus gallus [5]): >=80%
Activity (Gallus gallus [6]): >=80%
Activity (Gallus gallus [7]): >=80%
Activity (Gallus gallus [8]): >=80%
bioavailability (Gallus gallus [9]): 84%
Activity (Gallus gallus [10]): <79%
Activity (Gallus gallus [11]): >=80%
Activity (Gallus gallus [12]): >=80%
Activity (Gallus gallus [13]): >=80%
Activity (Gallus gallus [14]): >=80%
T1/2 (Gallus gallus [15]): 1.2 h
Activity (Eimeria acervulina): >=80%
Activity (Gallus gallus [16]): >=80%
Activity (Gallus gallus [17]): <79%
Activity (Gallus gallus [18]): >=80%
Activity (Gallus gallus [19]): <79%
Activity (Gallus gallus [20]): >=80%
Activity (Gallus gallus [21]): <79%
Activity (Gallus gallus [22]): >=80%
Activity (Gallus gallus [23]): <79%
Activity (Gallus gallus [24]): >=80%
Activity (Gallus gallus [25]): >=80%
Activity (Gallus gallus [26]): >=80%
Activity (Gallus gallus [27]): >=80%
Activity (Eimeria tenella): >=80%
Activity (Gallus gallus [28]): >=80%
Activity (Gallus gallus [29]): >=80%
Activity (Gallus gallus [30]): >=80%
Activity (Gallus gallus [31]): >=80%
Activity (Gallus gallus [32]): >=80%
Activity (Gallus gallus [33]): <79%
Activity (Gallus gallus [34]): >=80%
Activity (Gallus gallus [35]): >=80%

IC50 [1]: 0.24 nM
Structure (SMILES): NC1(CN2CCC(c3cc(-c4ccncc4)c(-c4ccc(F)cc4)[nH]3)CC2)CC1
Activity (Eimeria acervulina): <50%
Activity (Eimeria tenella): <50%

IC50 [1]: 1.2 nM
Structure (SMILES): CN1CCC(c2[nH]c(-c3ccc(F)cc3)c(-c3ccncc3)c2Br)CC1
Activity (Eimeria acervulina): <50%
Activity (Eimeria tenella): <50%

IC50 [1]: 1 nM
Structure (SMILES): CN1CCC(c2cc(-c3ccncc3)c(-c3ccc(Cl)cc3)[nH]2)CC1
Activity (Eimeria acervulina): >=80%
Activity (Eimeria tenella): <50%

IC50 [1]: 1 nM
Structure (SMILES): Cc1c(C2CCN(C)CC2)[nH]c(-c2ccc(F)cc2)c1-c1ccncc1
Activity (Eimeria acervulina): <50%
Activity (Eimeria tenella): <50%

IC50 [1]: 0.15 nM
Structure (SMILES): CN1CCC(c2cc(-c3ccncc3)c(-c3ccc(F)c(Br)c3)[nH]2)CC1
Activity (Eimeria acervulina): <50%
Activity (Eimeria tenella): <50%

IC50 [1]: 0.97 nM
Structure (SMILES): CN1CCC(c2nc(-c3ccc(F)cc3)c(-c3ccncc3)o2)CC1
Activity (Eimeria acervulina): >=80%
Activity (Eimeria tenella): >=80%

IC50 [1]: 1.1 nM
Structure (SMILES): CN1CCC(c2nc(-c3ccc(F)cc3)c(-c3ccncc3)[nH]2)CC1
Activity (Eimeria acervulina): <50%
Activity (Eimeria tenella): >=80%

From ChEMBL document CHEMBL1140243, “Synthesis and SAR of 2,3-diarylpyrrole inhibitors of parasite cGMP-dependent protein kinase as novel anticoccidial agents” (Bioorg Med Chem Lett, 2005)
